For 20 compounds, IC50 and selectivity ratio results are on record in ChEMBL document CHEMBL4837232, “Synthesis, in vitro antiprotozoal activity, molecular docking and molecular dynamics studies of some new monocationic guanidinobenzimidazoles” (Eur J Med Chem, 2021).

Series [1] relates to Plasmodium falciparum. Briefly: Antiplasmodial activity against bloodstream form of Plasmodium falciparum NF54 […] assessed as reduction in [3H]-hypoxanthine incorporation pretreated for 48 hrs followed by [3H]-hypoxanthine addition measured after 24 hrs by liquid scintillation counting method. The series is classed as functional, organism-based.
For series [2], the system named is L6. Briefly: Cytotoxicity against rat L6 cells assessed as reduction in cell viability incubated for 70 hrs by resazurin dye based fluorescence assay. The conditions noted are these: L6, 70 h. Put shortly: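 Uses cultured L-6 rat skeletal myoblasts with an Alamar Blue viability read-out, run per an earlier protocol. The IC50 is the mean of at least two independent experiments, with individual values within a factor of two.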

The test system of series [3] is Trypanosoma brucei rhodesiense. Briefly: Antitrypanosomal activity against bloodstream form of Trypanosoma brucei rhodesiense STIB900 incubated for 70 hrs by resazurin dye-based fluorometric analysis. The series is classed as functional, organism-based. The conditions noted are these: STIB900, 70 h. In general terms: Resazurin is reduced to fluorescent resorufin, in cell work by metabolically active cells.

Series [4] deals with Trypanosoma cruzi. Briefly: Antitrypanosomal activity against Trypanosoma cruzi Tulahuen C4 strain amastigotes infected in rat L6 cells measured after 96 hrs by inverted microscopy analysis. The conditions noted are these: Tulahuen C4, L6, 96 h. In kind it is functional, organism-based.
Series [5] has as its system Leishmania donovani. Briefly: Antileishmanial activity against Leishmania donovani MHOM/ET/67/L82 amastigotes measured after 70 hrs by resazurin dye based fluorometric analysis. In kind it is functional, organism-based. The conditions noted are these: MHOM/ET/67/L82, 70 h.
Series [6] is described as follows: Selectivity index, ratio of IC50 for cytotoxicity against rat L6 cells to IC50 for antiplasmodial activity against bloodstream form of Plasmodium falciparum NF54. The series is classed as toxicity, cell-based. The conditions noted are these: read-out: Ratio IC50. Put shortly:
(§1)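 Each index is the L6-cell IC50 divided by the IC50 for the given parasite. Each IC50 is the mean of at least two independent experiments, agreeing within a factor of two.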

Series [7] can be described thus: Selectivity index, ratio of IC50 for cytotoxicity against rat L6 cells to IC50 for antitrypanosomal activity against Trypanosoma cruzi Tulahuen C4 strain amastigotes infected in rat L6 cell. The conditions noted are these: read-out: Ratio IC50. The series is classed as toxicity, cell-based. A digest of the protocol: as §1
The nature of series [8]: Selectivity index, ratio of IC50 for cytotoxicity against rat L6 cells to IC50 for antitrypanosomal activity against bloodstream form of Trypanosoma brucei rhodesiense STIB900. In kind it is toxicity, cell-based. The conditions noted are these: read-out: Ratio IC50. Put shortly:
as §1

Series [9] is described as follows: Selectivity index, ratio of IC50 for cytotoxicity against rat L6 cells to IC50 for antileishmanial activity against Leishmania donovani MHOM/ET/67/L82 amastigotes. The conditions noted are these: read-out: Ratio IC50. In kind it is toxicity, cell-based. Put shortly: as §1

Values after ≈ are worked out from the molar mass of the structure shown.

For the compound `N=C(N)Nc1ccc2[nH]c(-c3ccc(F)c(F)c3)nc2c1`, the IC50 (in general, the concentration at which inhibition is half-maximal) in series [1] was 2.67 µg/mL (≈ 9.29 µM); in series [2] it was above 100 µg/mL; in [3] it was 6.04 µg/mL (≈ 21 µM); in [4], 67 µg/mL (≈ 233 µM); in series [5], above 100 µg/mL.
In the case of `N=C(N)Nc1ccc2[nH]c(-c3ccc4c(c3)OCCO4)nc2c1`, the IC50 in series [1] was determined as 0.82 µg/mL (≈ 2.65 µM); in series [2], 73.5 µg/mL (≈ 238 µM); in series [3] it was 10.1 µg/mL (≈ 32.7 µM); in [4] it was 75.1 µg/mL (≈ 243 µM); in series [5] it was 56.2 µg/mL (≈ 182 µM).
Regarding `N=C(N)Nc1ccc2[nH]c(-c3ccc(OCc4ccccc4)cc3)nc2c1`, the IC50 in series [1] is 0.226 µg/mL (≈ 0.632 µM); in series [2], 43.2 µg/mL (≈ 121 µM); in series [3], 13.6 µg/mL (≈ 38.1 µM); in [4], 38 µg/mL (≈ 106 µM); in [5], above 100 µg/mL.
For the compound `N=C(N)Nc1ccc2[nH]c(-c3ccc4c(c3)Cc3ccccc3-4)nc2c1`, the IC50 in [1] amounted to 0.168 µg/mL (≈ 0.495 µM); in series [2] it was 43.6 µg/mL (≈ 128 µM); in series [3] it was 6.03 µg/mL (≈ 17.8 µM); in [4], 34.3 µg/mL (≈ 101 µM); in series [5], 40.3 µg/mL (≈ 119 µM).
As for `COc1ccc(-c2nc3cc(NC(=N)N)ccc3[nH]2)cc1OC`, the IC50 in series [1] is 0.153 µg/mL (≈ 0.491 µM); in [2] it was 78 µg/mL (≈ 251 µM); in series [3], 23.8 µg/mL (≈ 76.4 µM); in series [4], above 100 µg/mL; in [5], 97.8 µg/mL (≈ 314 µM).
With `COc1ccc(Oc2ccc(-c3nc4cc(NC(=N)N)ccc4[nH]3)cc2)cc1OC`, the IC50 in [1] is 0.052 µg/mL (≈ 0.129 µM); in series [2], above 100 µg/mL; in series [3], 12.5 µg/mL (≈ 31 µM); in series [4], 58.6 µg/mL (≈ 145 µM); in series [5] it was 58 µg/mL (≈ 144 µM). Besides, the selectivity ratio in [6] was above 1920; in series [7] it was above 2; in [8], above 8; in [9] it was above 2.
With `N=C(N)Nc1ccc2[nH]c(-c3ccc(Oc4ccccc4)cc3)nc2c1`, the IC50 was 1.87 µg/mL (≈ 5.45 µM) in [1]; 51.6 µg/mL (≈ 150 µM) in [2]; 16.1 µg/mL (≈ 46.9 µM) in [3]; 49.5 µg/mL (≈ 144 µM) in series [4]; above 100 µg/mL in [5].
With `N=C(N)Nc1ccc2[nH]c(-c3cccc4cnccc34)nc2c1`, the IC50 in series [1] is 2.72 µg/mL (≈ 9 µM); in [2], 44.6 µg/mL (≈ 148 µM); in [3], 3.8 µg/mL (≈ 12.6 µM); in series [4] it was 8.57 µg/mL (≈ 28.3 µM); in [5] it was 46.3 µg/mL (≈ 153 µM).
In the same order, the values of `N#Cc1ccc(-c2nc3cc(NC(=N)N)ccc3[nH]2)cc1` are 1.17 µg/mL (≈ 4.23 µM), above 100 µg/mL, 18.2 µg/mL (≈ 65.9 µM), 89.5 µg/mL (≈ 324 µM) and above 100 µg/mL.
Regarding `N=C(N)Nc1ccc2[nH]c(-c3ccc(-c4ccccc4)s3)nc2c1`, the IC50 stood at 0.279 µg/mL (≈ 0.837 µM) in [1]; 48.4 µg/mL (≈ 145 µM) in series [2]; 16 µg/mL (≈ 48 µM) in series [3]; 36.5 µg/mL (≈ 109 µM) in [4]; 44 µg/mL (≈ 132 µM) in [5].
For `N=C(N)Nc1ccc2[nH]c(-c3csc4ccccc34)nc2c1`, the IC50 in series [1] was determined as 0.57 µg/mL (≈ 1.85 µM); in series [2], 40 µg/mL (≈ 130 µM); in [3] it was 12.1 µg/mL (≈ 39.4 µM); in series [4], 53.1 µg/mL (≈ 173 µM); in [5] it was 58.6 µg/mL (≈ 191 µM).
As to `N=C(N)Nc1ccc2[nH]c(-c3ccc(C(=O)O)cc3)nc2c1`, the IC50 was 37.2 µg/mL (≈ 126 µM) in series [1]; above 100 µg/mL in series [2]; 72.1 µg/mL (≈ 244 µM) in [3]; 59.1 µg/mL (≈ 200 µM) in series [4]; above 100 µg/mL in [5].
Turning to `N=C(N)Nc1ccc2[nH]c(-c3ccc(Cl)cc3)nc2c1`, the IC50 in [1] was 1.89 µg/mL (≈ 6.61 µM); in [2], 71.1 µg/mL (≈ 249 µM); in series [3], 29.5 µg/mL (≈ 103 µM); in series [4], 90.5 µg/mL (≈ 317 µM); in [5], 64.5 µg/mL (≈ 226 µM).
In the same order, the values of `N=C(N)Nc1ccc2[nH]c(-c3ccccc3)nc2c1` are 4.07 µg/mL (≈ 16.2 µM), above 100 µg/mL, 11.6 µg/mL (≈ 46.2 µM), 61.2 µg/mL (≈ 244 µM) and above 100 µg/mL.
In the same order, the values of `N=C(N)Nc1ccc2[nH]c(-c3cccc4ccccc34)nc2c1` are 1.41 µg/mL (≈ 4.68 µM), 48.9 µg/mL (≈ 162 µM), 11.8 µg/mL (≈ 39.2 µM), 63.6 µg/mL (≈ 211 µM) and above 100 µg/mL.
In the same order, the values of `Cc1ncsc1-c1nc2cc(NC(=N)N)ccc2[nH]1` are 3.03 µg/mL (≈ 11.1 µM), 93 µg/mL (≈ 341 µM), 17.3 µg/mL (≈ 63.5 µM), 64 µg/mL (≈ 235 µM) and 46.8 µg/mL (≈ 172 µM).
Turning to `N=C(N)Nc1ccc2[nH]c(-c3ccc(-c4cccs4)s3)nc2c1`, the IC50 in [1] was found to be 0.19 µg/mL (≈ 0.56 µM); in series [2], 49.9 µg/mL (≈ 147 µM); in series [3], 11.8 µg/mL (≈ 34.8 µM); in [4] it was 46.1 µg/mL (≈ 136 µM); in series [5] it was 37.7 µg/mL (≈ 111 µM).
As for `Cc1ccc(-c2nc3cc(NC(=N)N)ccc3[nH]2)c(C)c1`, the IC50 in [1] was 6.26 µg/mL (≈ 22.4 µM); in series [2] it was 97.8 µg/mL (≈ 350 µM); in [3], 40.8 µg/mL (≈ 146 µM); in series [4], above 100 µg/mL; in series [5] it was above 100 µg/mL.
Regarding `N=C(N)Nc1ccc2[nH]c(-c3cc(-c4ccc(Cl)cc4)on3)nc2c1`, the IC50 in series [1] is 1.14 µg/mL (≈ 3.23 µM); in series [2] it was 46.8 µg/mL (≈ 133 µM); in series [3], 5.62 µg/mL (≈ 15.9 µM); in [4], 21.7 µg/mL (≈ 61.5 µM); in [5] it was 7.7 µg/mL (≈ 21.8 µM).
Take `N=C(N)Nc1ccc2[nH]c(-c3ccc(-c4ccccc4)cc3)nc2c1`: the IC50 in series [1] turned out to be 0.018 µg/mL (≈ 0.055 µM); in series [2] it was 46.2 µg/mL (≈ 141 µM); in series [3], 21.5 µg/mL (≈ 65.7 µM); in series [4], 54.3 µg/mL (≈ 166 µM); in series [5], 52.5 µg/mL (≈ 161 µM). The selectivity ratio came to 2360 in series [6], 0.8 in series [7], 2 in series [8] and 0.8 in series [9].
